Assay results from ChEMBL document CHEMBL3585281, “Antibacterial Labdane Diterpenoids from Vitex vestita” (2015).
≈ marks a conversion by molar mass, not a printed value.

Key:
Format in all cases: functional
[1] = test system: Staphylococcus aureus; assay: Antibacterial activity against Staphylococcus aureus CRBIP 2121 after 18 hrs by agar dilution method; settings: CRBIP 2121, 18 h
How it was run: (§1)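 Agar-dilution MIC against Gram-positive strains. Compounds in DMSO, geometric dilutions giving final 100−0.75 mg/L in Mueller Hinton agar. Strains grown 18 h at 37 °C in trypticase soy broth, diluted in sterile water, spotted by Steers inoculator (about 1000 UFC/spot). Plates incubated 18 h at 37 °C; DMSO blank; ofloxacin positive control. MIC = lowest concentration with no visible growth.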

[2] = test system: Streptococcus agalactiae; assay: Antibacterial activity against Streptococcus agalactiae CIP 103227 after 18 hrs by agar dilution method; settings: ATCC 13813, 18 h; how it was run: as §1
[3] = test system: Listeria monocytogenes; assay: Antibacterial activity against Listeria monocytogenes N851 after 18 hrs by agar dilution method; settings: N851, 18 h; how it was run: as §1
[4] = test system: Staphylococcus aureus; assay: Antibacterial activity against Staphylococcus aureus CIP 53156 after 18 hrs by agar dilution method; settings: CIP 53156, 18 h; how it was run: as §1
[5] = test system: Bacillus cereus; assay: Antibacterial activity against Bacillus cereus N349 after 18 hrs by agar dilution method; settings: N349, 18 h; how it was run: as §1
[6] = test system: Staphylococcus aureus; assay: Antibacterial activity against Staphylococcus aureus CIP 53154 after 18 hrs by agar dilution method; settings: CIP 53154, 18 h; how it was run: as §1
[7] = test system: Enterococcus faecalis; assay: Antibacterial activity against Enterococcus faecalis CIP 103214 after 18 hrs by agar dilution method; settings: CIP 103214, 18 h; how it was run: as §1
[8] = test system: Staphylococcus saprophyticus; assay: Antibacterial activity against Staphylococcus saprophyticus E260 after 18 hrs by agar dilution method; settings: E260, 18 h; how it was run: as §1
[9] = test system: Enterococcus faecium; assay: Antibacterial activity against Enterococcus faecium N507 after 18 hrs by agar dilution method; settings: N507, 18 h; how it was run: as §1
[10] = test system: Bacillus cereus; assay: Antibacterial activity against Bacillus cereus CIP 6624 after 18 hrs by agar dilution method; settings: CIP 6624, 18 h; how it was run: as §1
[11] = test system: Enterococcus faecium; assay: Antibacterial activity against Enterococcus faecium CIP 103014 after 18 hrs by agar dilution method; settings: CIP 103014, 18 h; how it was run: as §1
[12] = test system: Staphylococcus aureus; assay: Antibacterial activity against Staphylococcus aureus ATCC 9144 oxford after 18 hrs by agar dilution method; how it was run: as §1
[13] = test system: Enterococcus faecium; assay: Antibacterial activity against Enterococcus faecium N490 after 18 hrs by agar dilution method; settings: N490, 18 h; how it was run: as §1
[14] = test system: Staphylococcus lugdunensis; assay: Antibacterial activity against Staphylococcus lugdunensis ATCC 43809 after 18 hrs by agar dilution method; settings: ATCC 43809, 18 h; how it was run: as §1
[15] = test system: Bacillus cereus; assay: Antibacterial activity against Bacillus cereus N190 after 18 hrs by agar dilution method; settings: N190, 18 h; how it was run: as §1
[16] = test system: Enterococcus faecalis; assay: Antibacterial activity against Enterococcus faecalis N520 after 18 hrs by agar dilution method; settings: N520, 18 h; how it was run: as §1
[17] = test system: Staphylococcus intermedius; assay: Antibacterial activity against Staphylococcus intermedius N987 after 18 hrs by agar dilution method; settings: N987, 18 h; how it was run: as §1
[18] = test system: Listeria monocytogenes; assay: Antibacterial activity against Listeria monocytogenes N836 after 18 hrs by agar dilution method; settings: N836, 18 h; how it was run: as §1
[19] = test system: Staphylococcus aureus; assay: Antibacterial activity against Staphylococcus aureus CIP 483 after 18 hrs by agar dilution method; settings: CIP 483, 18 h; how it was run: as §1
[20] = test system: Listeria monocytogenes; assay: Antibacterial activity against Listeria monocytogenes CIP 103575 after 18 hrs by agar dilution method; settings: CIP 103575, 18 h; how it was run: as §1
[21] = test system: Enterococcus faecium; assay: Antibacterial activity against Enterococcus faecium CIP 107387 after 18 hrs by agar dilution method; settings: CIP 107387, 18 h; how it was run: as §1
[22] = test system: Enterococcus faecalis; assay: Antibacterial activity against Enterococcus faecalis N518 after 18 hrs by agar dilution method; settings: N518, 18 h; how it was run: as §1
[23] = test system: Enterococcus faecium; assay: Antibacterial activity against Enterococcus faecium N823 after 18 hrs by agar dilution method; settings: N823, 18 h; how it was run: as §1
[24] = test system: Listeria monocytogenes; assay: Antibacterial activity against Listeria monocytogenes N783 after 18 hrs by agar dilution method; settings: N783, 18 h; how it was run: as §1
[25] = test system: Enterococcus gallinarum; assay: Antibacterial activity against Enterococcus gallinarum N489 after 18 hrs by agar dilution method; settings: N489, 18 h; how it was run: as §1
[26] = test system: Staphylococcus saprophyticus; assay: Antibacterial activity against Staphylococcus saprophyticus CIP 76125 after 18 hrs by agar dilution method; settings: CIP 76125, 18 h; how it was run: as §1
[27] = test system: Staphylococcus aureus; assay: Antibacterial activity against Staphylococcus aureus CIP 5710 after 18 hrs by agar dilution method; settings: CIP 5710, 18 h; how it was run: as §1
[28] = test system: Mammaliicoccus sciuri; assay: Antibacterial activity against Staphylococcus sciuri N993 after 18 hrs by agar dilution method; settings: N993, 18 h; how it was run: as §1
[29] = test system: Staphylococcus aureus; assay: Antibacterial activity against Staphylococcus aureus CIP 7625 after 18 hrs by agar dilution method; settings: CIP 7625, 18 h; how it was run: as §1
[30] = test system: Staphylococcus epidermidis; assay: Antibacterial activity against Staphylococcus epidermidis CIP 53124 after 18 hrs by agar dilution method; settings: CIP 53124, 18 h; how it was run: as §1
[31] = test system: MRC5; assay: Cytotoxicity against human MRC5 cells assessed as growth inhibition at 10^-6 M after 72 hrs by MTS assay relative to control; settings: MRC5, 72 h, read-out: GI
How it was run: (§2)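 Cells from ATCC; HCT-116 grown in RPMI 1640 and MRC5 in DMEM, each with 10% FCS and 1% glutamine, 37 °C, 5% CO2. Seeded at 2.5 × 10^3 cells/well, cultured 24 h, then exposed to compounds at 1 and 10 μM final for 72 h. MTS read-out, absorbance 490 nm; percent index from treated/control OD490 × 100, three experiments.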

[32] = test system: MRC5; assay: Cytotoxicity against human MRC5 cells assessed as growth inhibition at 10^-5 M after 72 hrs by MTS assay relative to control; settings: MRC5, 72 h, read-out: GI; how it was run: as §2
[33] = test system: Enterococcus hirae; assay: Antibacterial activity against Enterococcus hirae CIP 5855 after 18 hrs by agar dilution method; settings: CIP 5855, 18 h; how it was run: as §1
[34] = test system: Enterococcus durans; assay: Antibacterial activity against Enterococcus durans CIP 104999 after 18 hrs by agar dilution method; settings: CIP 104999, 18 h; how it was run: as §1
[35] = test system: Listeria innocua; assay: Antibacterial activity against Listeria innocua E044 after 18 hrs by agar dilution method; settings: E044, 18 h; how it was run: as §1
[36] = test system: Enterococcus casseliflavus; assay: Antibacterial activity against Enterococcus casseliflavus N487 after 18 hrs by agar dilution method; settings: N487, 18 h; how it was run: as §1
[37] = test system: Corynebacterium striatum; assay: Antibacterial activity against Corynebacterium striatum N840 after 18 hrs by agar dilution method; settings: N840, 18 h; how it was run: as §1
[38] = test system: HCT-116; assay: Cytotoxicity against human HCT116 cells assessed as growth inhibition at 10^-5 M after 72 hrs by MTS assay relative to control; settings: HCT-116, 72 h, read-out: GI; how it was run: as §2
[39] = test system: Enterococcus faecalis; assay: Antibacterial activity against Enterococcus faecalis CIP 104676 after 18 hrs by agar dilution method; settings: CIP 104676, 18 h; how it was run: as §1
[40] = test system: Enterococcus gallinarum; assay: Antibacterial activity against Enterococcus gallinarum CIP 105985 after 18 hrs by agar dilution method; settings: CIP 105985, 18 h; how it was run: as §1
[41] = test system: Staphylococcus haemolyticus; assay: Antibacterial activity against Staphylococcus haemolyticus CIP 8156 after 18 hrs by agar dilution method; settings: CIP 8156, 18 h; how it was run: as §1
[42] = test system: Enterococcus faecalis; assay: Antibacterial activity against Enterococcus faecalis N491 after 18 hrs by agar dilution method; settings: N491, 18 h; how it was run: as §1
[43] = test system: Bacillus cereus; assay: Antibacterial activity against Bacillus cereus N258 after 18 hrs by agar dilution method; settings: N258, 18 h; how it was run: as §1
[44] = test system: Enterococcus gallinarum; assay: Antibacterial activity against Enterococcus gallinarum N492 after 18 hrs by agar dilution method; settings: N492, 18 h; how it was run: as §1
[45] = test system: HCT-116; assay: Cytotoxicity against human HCT116 cells assessed as growth inhibition at 10^-6 M after 72 hrs by MTS assay relative to control; settings: HCT-116, 72 h, read-out: GI; how it was run: as §2
[46] = test system: Enterococcus casseliflavus; assay: Antibacterial activity against Enterococcus casseliflavus CIP 103018 after 18 hrs by agar dilution method; settings: CIP 103018, 18 h; how it was run: as §1
[47] = test system: Bacillus spizizenii; assay: Antibacterial activity against Bacillus subtilis ATCC 6633 after 18 hrs by agar dilution method; settings: ATCC 6633, 18 h; how it was run: as §1
[48] = test system: Enterococcus faecium; assay: Antibacterial activity against Enterococcus faecium N733 after 18 hrs by agar dilution method; settings: N733, 18 h; how it was run: as §1
[49] = test system: Staphylococcus aureus; assay: Antibacterial activity against Staphylococcus aureus ATCC 25923 after 18 hrs by agar dilution method; settings: ATCC 25923, 18 h; how it was run: as §1
[50] = test system: Enterococcus avium; assay: Antibacterial activity against Enterococcus avium CIP 104053 after 18 hrs by agar dilution method; settings: CIP 104053, 18 h; how it was run: as §1

C=C1CC[C@H]2C(C)(C)CCC[C@]2(C)[C@H]1C[C@@H](O)C1=CC(=O)OC1O (stereo not given in full) showed an MIC [1] of 12 µM (≈ 4.01 µg/mL), an MIC [2] of 12 µM (≈ 4.01 µg/mL) and an MIC [3] of 48 µM (≈ 16.1 µg/mL). It also gave an MIC [4] of 12 µM (≈ 4.01 µg/mL), an MIC [5] of 6 µM (≈ 2.01 µg/mL) and an MIC [6] of 24 µM (≈ 8.03 µg/mL). For the same compound, the MIC [7] was 96 µM (≈ 32.1 µg/mL), the MIC [8] was 24 µM (≈ 8.03 µg/mL) and the MIC [9] was 96 µM (≈ 32.1 µg/mL). The MIC [10] was 12 µM (≈ 4.01 µg/mL), the MIC [11] was 96 µM (≈ 32.1 µg/mL) and the MIC [12] was 24 µM (≈ 8.03 µg/mL). It also gave an MIC [13] of 48 µM (≈ 16.1 µg/mL), an MIC [14] of 24 µM (≈ 8.03 µg/mL) and an MIC [15] of 6 µM (≈ 2.01 µg/mL). For the same compound, the MIC [16] was 48 µM (≈ 16.1 µg/mL), the MIC [17] was 12 µM (≈ 4.01 µg/mL) and the MIC [18] was 24 µM (≈ 8.03 µg/mL). It also gave an MIC [19] of 12 µM (≈ 4.01 µg/mL), an MIC [20] of 24 µM (≈ 8.03 µg/mL) and an MIC [21] of 96 µM (≈ 32.1 µg/mL). It also gave an MIC [22] of 96 µM (≈ 32.1 µg/mL), an MIC [23] of 96 µM (≈ 32.1 µg/mL) and an MIC [24] of 48 µM (≈ 16.1 µg/mL). For the same compound, the MIC [25] was 24 µM (≈ 8.03 µg/mL), the MIC [26] was 24 µM (≈ 8.03 µg/mL) and the MIC [27] was 24 µM (≈ 8.03 µg/mL). For the same compound, the MIC [28] was 48 µM (≈ 16.1 µg/mL), the MIC [29] was 24 µM (≈ 8.03 µg/mL) and the MIC [30] was 12 µM (≈ 4.01 µg/mL). It also gave an inhibition of growth at 1 µM [31] of 22%, an inhibition of growth at 10 µM [32] of 95% and an MIC [33] of 96 µM (≈ 32.1 µg/mL). It also gave an MIC [34] of 24 µM (≈ 8.03 µg/mL), an MIC [35] of 48 µM (≈ 16.1 µg/mL) and an MIC [36] of 96 µM (≈ 32.1 µg/mL). For the same compound, the MIC [37] was 24 µM (≈ 8.03 µg/mL), the inhibition of growth at 10 µM [38] was 87% and the MIC [39] was 24 µM (≈ 8.03 µg/mL). The MIC [40] was 96 µM (≈ 32.1 µg/mL), the MIC [41] was 6 µM (≈ 2.01 µg/mL) and the MIC [42] was 24 µM (≈ 8.03 µg/mL). The MIC [43] was 6 µM (≈ 2.01 µg/mL), the MIC [44] was 48 µM (≈ 16.1 µg/mL) and the inhibition of growth at 1 µM [45] was 0%. For the same compound, the MIC [46] was 96 µM (≈ 32.1 µg/mL), the MIC [47] was 6 µM (≈ 2.01 µg/mL) and the MIC [48] was 96 µM (≈ 32.1 µg/mL). The MIC [49] was 24 µM (≈ 8.03 µg/mL) and the MIC [50] was 48 µM (≈ 16.1 µg/mL).
